Shown are actives, neighbours in structure and some others; about 2.1% of the full set was active somewhere.
aDG glyco act – increases alpha dystroglycan glycosylation. Pro5-aDG cells, alpha-DG glycosylation AlphaScreen (IIH6); 0% Pro5, 100% B10-LARGE cell signal. 0.22% of 360,000 active. activation, % at 10 µM;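 active = activation of at least 8% versus controls, or a plate z-score of at least 8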;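 also: Pro5 are CHO cells carrying HIG-tagged alpha-DG that lacks glycosylation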
Cardio protect – protects H9c2 cardiomyocytes from peroxide injury; protection from H2O2 cell death, % at 20 µM; 0.63% of 360,000 active; AID 588492; H2O2 injury protection, ATPLite, 2 h;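 active = compounds giving at least 50% protection of heart cells from peroxide-induced death in the single-dose screen, raw or plate-pattern-corrected value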;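 also: 0% = DMSO wells with peroxide and 100% = DMSO wells without peroxide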
Beta2AR agonist – agonists of human beta-2 adrenergic receptor inducing internalization. 0.43% of 340,000 active. AID 504454. Am2.2-beta2AR cells, FAP receptor internalization, flow cytometry. response, % (no concentration beside the values);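 active = response above a set limit, near 3 SD of response in nonfluorescent compounds, cut at about 42% in these data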
HKDC1 inh – HKDC1 (human) hexokinase inhibition. inhibition, % at 20 µM. Q2TB90. 0.16% of 340,000 active. recombinant HKDC1, G6PDH/diaphorase resazurin coupled fluorescence. AID 493160;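 active = inhibition above about 35% when tested at 20 µM, limit read from the data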;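 also: plate controls were DMSO wells with enzyme for no effect and DMSO wells lacking enzyme for full effect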
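Assay system: recombinant HKDC1 hexokinase; detection: coupled resazurin fluorescence, excitation 525 nm, emission 613 nm; benchmarks: DMSO-plus-enzyme-mix negative control, buffer-substituted positive control; compound dosing: single 20 µM dose; schedule: 90 min at room temperature in dark; also added: glucose plus 1 mM ATP as hexokinase substrates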
PfGluPho inh – PfG6PD (Plasmodium falciparum) enzyme inhibition; PfGluPho enzyme, NADPH resazurin-diaphorase fluorescence; 0.78% of 350,000 active; AID 504690; inhibition, % at 20 µM;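 active = inhibition reaching at least a set limit at 20 µM in the primary screen, cut at about 59% in these data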;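 also: 0% = DMSO wells with substrate and 100% = DMSO wells lacking glucose-6-phosphate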
UCH37 DUB inh – inhibitors of human deubiquitinating enzyme UCH37. Q9Y5K5. purified proteasome/UCH37, Ub-AMC cleavage fluorescence. inhibition, % (concentration not given with the values). 0.33% of 330,000 active;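 active = mean inhibition over replicate wells above about 20%, limit read from the data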;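 also: 0% = compound-free wells with enzyme and 100% = wells lacking proteasome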
Target sequence (Q9Y5K5 whole entry, looked up): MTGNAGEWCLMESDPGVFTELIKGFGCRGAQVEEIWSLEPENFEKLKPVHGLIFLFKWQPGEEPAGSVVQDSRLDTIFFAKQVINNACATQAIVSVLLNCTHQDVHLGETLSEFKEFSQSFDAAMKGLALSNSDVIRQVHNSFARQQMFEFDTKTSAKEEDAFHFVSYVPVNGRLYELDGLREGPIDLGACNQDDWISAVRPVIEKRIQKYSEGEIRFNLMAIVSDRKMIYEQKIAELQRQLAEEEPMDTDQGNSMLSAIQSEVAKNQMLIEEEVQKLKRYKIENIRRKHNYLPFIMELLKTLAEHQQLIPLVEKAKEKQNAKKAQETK
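Reagent: Ub-AMC substrate; assay system: Proteasome-associated human UCH37 deubiquitinase; controls: no-proteasome and no-compound wells; read-out: % inhibition of Ub-AMC cleavage fluorescence; timing: 30 min preincubation with enzyme, 25 min cleavage at room temperature; signal: AMC fluorescence from Ub-AMC cleavage, excitation 355 nm, emission 460 nm; buffer or medium: Tris-HCl pH 7.4 plus ovalbumin, ATP-MgCl2, DTT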
B2AR ag CP1 – human beta-2 adrenergic receptor agonism, cherry pick | shares compounds with Beta2AR agonist | Am2.2-beta2AR cells, FAP surface receptor, flow cytometry; active compounds read low | percent response (surface receptor), % at 10 µM | 25% of 1,100 active | AID 540358;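 active = surface receptor percent response at or below 58%, roughly 3 SD from nonfluorescent compounds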
B2AR FAP counter – counter-screen for beta-2AR agonists: fluorescence in Am2.2 cells. FAP fluorogen flow cytometry, fluorescence counterscreen; active compounds read low. 1,100 tested, under 10 active. shares compounds with Beta2AR agonist. calls only at 10 µM. AID 588765;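 active = percent response below a set limit in fluorescence channel 1 and below 50% in channel 8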
Numbers without * were called inactive.

CON=CC(C(C)=O)C(=O)Nc1ccc(Cl)cc1Cl (stereo not drawn) was read as UCH37 DUB inh -1.3.
`Cc1c(Cl)cccc1N1C(=O)C(N2C(=O)c3cccc([N+](=O)[O-])c3C2=O)C1c1cccs1` (stereo not drawn) gave aDG glyco act 0.2, Cardio protect -3.6, Beta2AR agonist 51.9*, HKDC1 inh -4.8, PfGluPho inh -9.1, UCH37 DUB inh 2.6, B2AR ag CP1 96.3 and B2AR FAP counter inactive.
Screening O=C(c1ccc(OC2CCN(Cc3cccc(OCCO)c3)CC2)cc1)N1CCCC1 returned aDG glyco act 0.4, Cardio protect 7.9, Beta2AR agonist 2.1, HKDC1 inh -2.9, PfGluPho inh 3.1, UCH37 DUB inh 1.5, B2AR ag CP1 111.1 and B2AR FAP counter inactive.
COc1cccc(C=Nn2c(-c3ccco3)nc3ccccc3c2=O)c1OC was read as UCH37 DUB inh 1.4.
For N#Cc1ccc(-c2cccnc2)nc1SCc1ccc(Cl)cc1Cl the results were aDG glyco act 0.1, Cardio protect -6.4, Beta2AR agonist 51.7*, HKDC1 inh 0.5, PfGluPho inh -0.6, UCH37 DUB inh -24.0, B2AR ag CP1 71.1 and B2AR FAP counter inactive.
CCOc1ccc(NC(=O)CCC(=O)NN=C(C)c2cccs2)cc1 was read as UCH37 DUB inh 3.2.
Screening CC(C)NC[C@H](O)c1ccc(O)c(O)c1 returned aDG glyco act 0.2, Cardio protect -4.1, HKDC1 inh -2.2, PfGluPho inh 32.5 and UCH37 DUB inh 0.1.
`COc1ccc(/C=N/Nc2cc(C)nc3ccc(OC)cc23)c(OC)c1` gave aDG glyco act -0.5, Cardio protect -23.2, Beta2AR agonist -1.8, HKDC1 inh 6.8 and PfGluPho inh 13.8.
Cc1ccc(OCC(=O)Nc2ccc3c(c2)nc(CCN2CCN(C)CC2)n3C)cc1 was read as aDG glyco act 0.0, Cardio protect 5.3, Beta2AR agonist 1.0, HKDC1 inh 3.9, PfGluPho inh -2.8, UCH37 DUB inh 5.2, B2AR ag CP1 94.5 and B2AR FAP counter inactive.
For Nc1c(Cl)ncnc1NN=Cc1ccc2ccccc2n1 the results were UCH37 DUB inh 8.7.
For COc1cccc(CN2CCC(Oc3ccc(C(=O)N4CCCCC4)cc3)CC2)c1 the results were aDG glyco act 0.2, Cardio protect -1.8, Beta2AR agonist 18.7, HKDC1 inh -2.9, PfGluPho inh -3.4, UCH37 DUB inh -1.7, B2AR ag CP1 117.7 and B2AR FAP counter inactive.
`CN1CCN(CCc2nc3cc(NC(=O)COc4ccc(Cl)cc4)ccc3n2C)CC1` gave aDG glyco act 0.2, Cardio protect 0.8, Beta2AR agonist 47.2*, HKDC1 inh 2.6, PfGluPho inh -10.9, UCH37 DUB inh 8.1, B2AR ag CP1 96.8 and B2AR FAP counter inactive.
CCc1c(C)nc(Nc2nc(C)c3cc(OC)ccc3n2)[nH]c1=O was read as aDG glyco act 3.8, Cardio protect 20.3, Beta2AR agonist -0.1, HKDC1 inh 4.3, PfGluPho inh -1.9 and UCH37 DUB inh 2.8.
Screening Cc1ccc(Cn2c(=N)n(CC(=O)c3ccc([N+](=O)[O-])cc3)c3ccccc32)cc1 returned aDG glyco act 0.1, Cardio protect -26.1, Beta2AR agonist 99.6*, HKDC1 inh -13.3, PfGluPho inh 50.7, UCH37 DUB inh 2.9, B2AR ag CP1 23.1* and B2AR FAP counter active.
CCc1ccc(CNc2ccc3c(c2)ncn3CC)cc1 was read as aDG glyco act 0.5, Cardio protect -8.1, Beta2AR agonist 0.6, HKDC1 inh 4.8, PfGluPho inh 26.1 and UCH37 DUB inh -11.2.
For CC1(C)C2CCC1(CS(=O)(=O)N1CCN(c3ccccc3F)CC1)C(=O)C2 (stereo not drawn) the results were aDG glyco act 0.0, Cardio protect 3.6, Beta2AR agonist 71.9*, HKDC1 inh 0.1, PfGluPho inh -8.7, UCH37 DUB inh 4.9, B2AR ag CP1 111.7 and B2AR FAP counter inactive.
COc1ncnc2c1oc1nc(C)c3c(c12)CC(C)(C)OC3 was read as aDG glyco act -0.2, Cardio protect 5.7, Beta2AR agonist 8.6, HKDC1 inh 20.3, PfGluPho inh 12.2, UCH37 DUB inh 6.2, B2AR ag CP1 78.8 and B2AR FAP counter inactive.
Screening O=C(N/N=C/c1ccccc1)c1cc[n+]([O-])cc1 returned aDG glyco act -0.1, Cardio protect 5.5, Beta2AR agonist -8.5, HKDC1 inh -6.1 and PfGluPho inh 1.9.
For O=C1CC(c2ccccc2)(c2ccccc2)c2ccccc21 the results were aDG glyco act -0.1, Cardio protect -2.2, Beta2AR agonist 59.3*, HKDC1 inh 1.6, PfGluPho inh -13.0, UCH37 DUB inh -0.9, B2AR ag CP1 39.0* and B2AR FAP counter inactive.
Screening CCN(Cc1ccccc1)c1ccc(C=NNC(=S)NC(C)C)cc1 returned UCH37 DUB inh -52.0.
For CCOC(=O)C=c1sc2n(c1=O)CCN=2 the results were UCH37 DUB inh -5.9.
For CC(C)NCC(O)c1cc(O)cc(O)c1 (stereo not drawn) the results were aDG glyco act 0.2, Cardio protect 9.0, Beta2AR agonist 0.1, HKDC1 inh -1.0, PfGluPho inh 0.3, UCH37 DUB inh 1.6, B2AR ag CP1 93.3 and B2AR FAP counter inactive.
O=C1OC(c2ccccc2)(c2ccccc2)c2ccccc21 was read as aDG glyco act 0.2, Cardio protect -15.6, Beta2AR agonist 56.5*, HKDC1 inh 4.0, PfGluPho inh -25.9, UCH37 DUB inh 0.7, B2AR ag CP1 65.9 and B2AR FAP counter inactive.
`CC(C)(C)NC(=S)NNC(=O)c1cccc(Br)c1` gave aDG glyco act 1.2, Cardio protect -12.0, Beta2AR agonist -11.4, HKDC1 inh -4.9, PfGluPho inh 3.3, UCH37 DUB inh 4.0, B2AR ag CP1 113.1 and B2AR FAP counter inactive.
For O=C(Nc1cccc(-c2nc3cccnc3s2)c1)C1c2ccccc2Oc2ccccc21 the results were aDG glyco act -0.3, Cardio protect 12.2, Beta2AR agonist 73.9*, HKDC1 inh 4.8, PfGluPho inh 2.4, UCH37 DUB inh -6.4, B2AR ag CP1 44.4* and B2AR FAP counter inactive.

Screening data deposited in PubChem BioAssay by several laboratories.
